Source: article PMC4530630 (Molecular cell, 2015)

Tests used:
[1] = test system: PC3 human prostate cells stably expressing GFP-LC3; assay: GFP-LC3 puncta high-throughput microscopy in PC3 cells; format: cell-based; details: 1 μM for 4 hours, control siRNA cells
Method in brief: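 GFP-LC3 PC3 cells were used for a focused RNAi screen of kinases. 48 hours after siRNA transfection, cells received 1 μM of the catalytic mTOR inhibitors AZD8055 or INK128 for 4 hours. GFP-LC3 puncta were then imaged, with nuclei counterstained by DAPI. Results were reported as mean puncta number with standard deviation for each siRNA and drug treatment.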

[2] = test system: A549 human lung cancer cells; assay: PE-AnnexinV FACS apoptosis in A549 cells; format: cell-based
Method in brief: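 A549 human lung cancer cells received AZD8055 (1 μM) or DMSO together with increasing doses of test compound for 72 hours. Cells were then collected, stained with PE-AnnexinV and quantified by FACS. Read-out was the percentage of AnnexinV-positive cells, taken as cells actively undergoing apoptosis.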

[3] = test system: panel of 456 purified human kinases; assay: DiscoveRx KINOMEscan competition-binding assay; details: tested at 10 μM
A549 cells = assay: Cyto-ID autophagy dye imaging in A549 cells; format: cell-based, human; details: 5 μM 6965 for 2 hours, then 4 μM AZD8055 for 24 hours
Method in brief: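 A549 cells were pretreated with or without test compound (5 μM) for 2 hours, then exposed to the catalytic mTOR inhibitor AZD8055 (4 μM) for 24 hours. Autophagic vacuoles were stained with the Cyto-ID autophagy detection kit and nuclei with DAPI. Read-out was immunofluorescence imaging.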

[4] = test system: endogenous FAK, AMPK, mTOR, Akt, or Erk signaling; assay: immunoblot of endogenous growth pathway signaling in wild-type MEFs; format: cell-based, mouse; details: 10 μM
Method in brief: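 Wild-type and Ulk1/Ulk2 double-knockout MEFs were given fresh DMEM with 10% FBS containing 1 μM INK128, 1 μM AZD8055 or DMSO, or EBSS starvation medium, with or without 10 μM test compound. Endogenous signaling was assessed by immunoblotting. Endogenous ULK1 activity was monitored with a phospho-specific antibody to Atg13 Ser318.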

| number of kinases inhibited >95% [3] | SMILES | induction in GFP-LC3 puncta formation [1] | apoptotic (AnnexinV-positive) cells ([2]; AZD8055 (1 μM) alone, 72 hours) | apoptotic (AnnexinV-positive) cells ([2]; 5 μM 6965 in the absence of AZD8055, 72 hours) | effect on AZD8055-induced autophagy (Cyto-ID dye accumulation) (A549 cells) | effect on endogenous FAK, AMPK, mTOR, Akt, or Erk signaling [4] |
| --- | --- | --- | --- | --- | --- | --- |
|  | CC(C)n1nc(-c2ccc3oc(N)nc3c2)c2c(N)ncnc21 [INK128] | 2 fold |  |  |  |  |
|  | COc1ccc(-c2ccc3c(N4CCOC[C@@H]4C)nc(N4CCOC[C@@H]4C)nc3n2)cc1CO [AZD8055, reference compound] | 2 fold | 7% |  |  |  |
| 10 out of 456 | CNC(=O)c1ccccc1Oc1nc(Nc2cc(OC)c(OC)c(OC)c2)ncc1Br [SBI-0206965] |  |  | 10% | strongly suppressed | did not impair |
